# Shown are actives, neighbours in structure and some others; about 4.7% of the full set was active somewhere.
# aSyn UTR inh: MLPCN primary screen, SNCA 5' untranslated region. alpha-synuclein 5'UTR reporter, inhibitor activity. inhibition, % (tested at 7.5 µM). 300,000 tested, 0.82% active. AID 1813; in the data active means inhibition above about 60%;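 further: H4 neuroglioblastoma cells stably carrying SNCA 5'UTR luciferase fusion; 0% = DMSO wells and 100% = positive control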
# VIM-2 inhibitor: blocks Pseudomonas aeruginosa VIM-2 metallo-beta-lactamase | purified VIM-2, nitrocefin hydrolysis, epi-absorbance fluorescence | 290,000 tested, 0.89% active | inhibition, % at 5.6 µM;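 active means inhibition above the mean of all tested compounds plus 3 SD, cutoff set per screening run, cut at about 7.5% in these data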;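 further: red hydrolysis product quenches plate fluorescence so inhibitors raise well fluorescence; 0% = enzyme with DMSO and 100% = DMSO without enzyme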
# 697 NFkB inh: inhibitors of the PMA/ionomycin-induced NF-kB reporter in 697 B cells | 697 B-cell NF-kB luciferase reporter, 16 h | inhibition, % at 4 µM | 330,000 tested, 0.33% active | AID 435022; in the data active means inhibition above about 35%
# Jurkat NFkB inh: inhibitors of the PMA/ionomycin-induced NF-kB reporter in Jurkat cells; AID 435003; PMA/ionomycin-induced NF-kB luciferase reporter, luminescence; inhibition, % at 4 µM; 330,000 tested, 0.53% active; in the data active means inhibition above about 50%
# IMP-1 inh: blocks Pseudomonas aeruginosa IMP-1 metallo-beta-lactamase | inhibition, % at 5.6 µM | 290,000 tested, 0.45% active | purified IMP-1, nitrocefin hydrolysis, epi-absorbance fluorescence;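 active means inhibition above the mean plus 3 SD of all compounds in the same screening run, cut at about 4.5% in these data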;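 further: 0% = IMP-1 with DMSO and 100% = DMSO wells lacking enzyme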
#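 System – purified recombinant IMP-1 beta-lactamase · Input – IMP-1 dispensed at 0.2 nM · Timing – 15 min preincubation plus 25 min reaction at 25 °C · Signal – Epi-absorbance fluorescence, 480 nm excitation, 530 nm emission · Measure – percent IMP-1 inhibition derived from blank-referenced optical density · Controls – Enzyme-plus-DMSO low control, enzyme-free DMSO high control · Replication – singlicate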
# Mdm2-MdmX inh: inhibitors of human Mdm2/MdmX interaction. inhibition, % at 8 µM. SaOS-2 split-luciferase Mdm2/MdmX complementation, luminescence. O15151+Q00987. 330,000 tested, 3% active;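 active means inhibition of at least 50% at 8 µM in the primary screen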
# Target sequence (O15151 whole entry, looked up): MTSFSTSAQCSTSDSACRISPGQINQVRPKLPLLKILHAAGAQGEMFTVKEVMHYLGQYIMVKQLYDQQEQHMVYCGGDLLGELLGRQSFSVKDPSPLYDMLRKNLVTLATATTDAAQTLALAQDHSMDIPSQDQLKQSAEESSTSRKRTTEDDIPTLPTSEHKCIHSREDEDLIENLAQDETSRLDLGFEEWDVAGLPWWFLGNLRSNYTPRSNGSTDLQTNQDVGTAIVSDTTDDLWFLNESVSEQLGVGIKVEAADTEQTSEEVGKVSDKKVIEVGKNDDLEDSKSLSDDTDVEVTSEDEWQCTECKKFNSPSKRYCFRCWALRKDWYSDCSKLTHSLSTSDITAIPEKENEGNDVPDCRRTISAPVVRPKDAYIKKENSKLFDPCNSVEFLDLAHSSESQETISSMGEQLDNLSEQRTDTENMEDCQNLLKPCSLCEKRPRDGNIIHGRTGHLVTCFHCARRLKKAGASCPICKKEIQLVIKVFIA
# Target sequence (Q00987 whole entry, looked up): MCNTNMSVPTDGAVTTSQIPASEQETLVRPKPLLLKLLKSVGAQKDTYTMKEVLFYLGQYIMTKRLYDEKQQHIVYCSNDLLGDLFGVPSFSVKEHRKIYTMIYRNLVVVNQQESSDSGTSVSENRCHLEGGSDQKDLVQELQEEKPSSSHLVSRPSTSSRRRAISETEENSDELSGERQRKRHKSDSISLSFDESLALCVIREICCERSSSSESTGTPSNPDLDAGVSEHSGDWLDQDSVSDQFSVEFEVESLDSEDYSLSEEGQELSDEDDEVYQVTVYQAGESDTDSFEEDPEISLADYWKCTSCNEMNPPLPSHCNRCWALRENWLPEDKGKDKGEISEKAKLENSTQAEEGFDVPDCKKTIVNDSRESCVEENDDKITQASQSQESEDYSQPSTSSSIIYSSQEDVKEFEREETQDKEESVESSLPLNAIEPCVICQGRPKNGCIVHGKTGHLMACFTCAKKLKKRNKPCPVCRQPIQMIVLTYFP
# Mdm2-MdmX conf: confirmation of human Mdm2/MdmX interaction inhibitors | AID 489028 | 10,000 tested, 55% active | shares compounds with Mdm2-MdmX inh | inhibition, % at 8 µM | Mdm2-MdmX binding, luminescent assay; in the data active means inhibition above about 40%
# Full FLuc ctr: counter-screen for Mdm2/MdmX inhibitors: full-length luciferase; shares compounds with Mdm2-MdmX inh; inhibition, % at 8 µM; 6,200 tested, 77% active; SaOS-2 full-length luciferase counterscreen, luminescence; AID 504607;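 active means mean inhibition at 8 µM reaching about 37%, which flags the compound as non-specific, limit read from the data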;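 further: p53-null SaOS-2 cells with luciferase driven by a doxycycline-inducible promoter; compound on cells about two nights before reading with doxycycline added after day one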
# * marks the source's active call; other numbers are inactive results; ? = inconclusive; . = not tested or not shown.
SMILES,aSyn UTR inh,VIM-2 inhibitor,697 NFkB inh,Jurkat NFkB inh,IMP-1 inh,Mdm2-MdmX inh,Mdm2-MdmX conf,others
O=C(CN(c1cccc(C(F)(F)F)c1)S(=O)(=O)c1ccc(Cl)c([N+](=O)[O-])c1)NCc1ccccc1,9,0,6,-14,-4,82*,40*,Full FLuc ctr=59*
C=CCn1c(N)c(C(=O)Nc2cccc(C)c2)c2nc3ccccc3nc21,52,-2,27,12,-2,67*,21,
c1cncc(C2Nc3ccccc3-c3nc4ccccc4n32)c1 (configuration not stated),-92,-1,-1,-38,-3,53*,52*,Full FLuc ctr=64*
C/C(O)=C(\N=Nc1cc(C)ccc1O)C(N)=O,-65,-2,-1,-6,-1,-35,.,
CC(C)Cn1c(N)c(C(=O)CSc2nnc(C3CC3)n2C2CC2)c(=O)n(C)c1=O,.,.,-3,1,.,20,.,
COc1ccc(S(=O)(=O)Nc2ccc3c(c2)C(=O)N([C@H](C)CO)C[C@H](C)[C@@H](CN(C)C(=O)NC2CCCCC2)O3)cc1,.,.,-6,-1,.,20,.,
O=[N+]([O-])c1cccc2c1ccc1ncccc12,18,2,17,18,-3,56*,34,
C=CC[C@@H](CC(=O)N[C@H](CO)Cc1ccccc1)C(=O)N[C@H](COC(=O)[C@@H](CC=C)Cc1ccc(F)cc1)C(C)(C)C,.,.,-11,-16,.,37,.,
Cc1ccc(O)c(/C=N/NC(=O)Cc2ccc(Cl)cc2)c1,?,-4,9,21,-3,64*,51*,Full FLuc ctr=34
FC(F)(F)c1nnc(-c2ccccc2)nc1Sc1ccccc1,15,2,-39,-27,1,52*,18,
COc1cc(-c2nc(CN3CCCCC3CCNC(C)=O)c(C)o2)ccc1F (configuration not stated),3,0,14,2,-1,14,.,
CC1(NC(=O)CC(c2ccccc2)(c2ccccc2)c2ccccc2)CCN(CCCc2ccccc2)C1=O (configuration not stated),.,.,0,-5,.,76*,23,
CNc1ccc(C(=O)OCC(=O)NC(=O)NC2CCCC2)cc1[N+](=O)[O-],.,.,12,-3,.,3,.,
Cc1ccc(/C=N/Nc2ccnc3cc(Cl)ccc23)c(C)c1,38,-2,-21,17,-3,100*,29,
O=C(N=Nc1c(O)[nH]c2ccccc12)c1cccs1,-74,0,-112,-106,-3,-139,.,
CN(C)S(=O)(=O)c1ccc(NC(=O)CCNC(=O)c2ccco2)cc1,9,-2,13,-8,1,-27,.,
COc1ccc(NS(=O)(=O)c2cccs2)cn1,-6,-2,2,5,-3,79*,12,
COc1ccc([N+](=O)[O-])cc1NC(=O)c1cccs1,-1,3,0,3,-2,15,.,
Cc1onc(-c2ccccc2Cl)c1C(=O)Nc1cccc2cccnc12,27,-2,-53,23,-2,64*,17,
NC(=O)C1CCN(CC(=O)Nc2cccc(C(=O)Nc3cccc(C(F)(F)F)c3)c2)CC1,-10,-3,10,-11,-3,25,.,
COc1cc(-c2nc3ccc4ccccc4c3c3c2CCC3)cc(OC)c1OC,-2,-2,-12,-16,1,62*,57*,Full FLuc ctr=57*
COc1cc2c(cc1NC(=O)COCC(=O)O)oc1ccccc12,-2,-1,8,4,-2,17,.,
COc1ccc2c(c1)NC(c1cc(Cl)cc(Cl)c1O)c1cccn1-2 (configuration not stated),.,-2,5,-1,-3,81*,16,
COc1ccc(CCNCc2ccc(OCc3ccccc3)cc2)cc1,-30,-1,-14,-8,-1,-4,.,
COc1cccc(/C=N/NC(=O)c2ccc(-n3cnnn3)cc2)c1,.,.,27,3,.,4,.,

# High-throughput results (PubChem)
